# ChEMBL document CHEMBL2040813, “4-Thiophenoxy-2-trichloromethyquinazolines display in vitro selective antiplasmodial activity against the human malaria parasite Plasmodium falciparum” (Bioorg Med Chem Lett, 2011)
# Tested on: Toxoplasma gondii
# Test: Antimicrobial activity against tachyzoites of Toxoplasma gondii expressing PRU-beta-Gal gene infected in HFF after 72 hrs by colorimetric microtiter assay
# Format: functional, organism-based
# Conditions: not given
row,Compound,IC50 [µM]
1,CCc1nc(N)nc(N)c1-c1ccc(Cl)cc1 [PYRIMETHAMINE],0.8

# Tested on: not listed separately
# Test: Selectivity index, ratio of CC50 for human HepG2 cells to IC50 for chloroquine, pyrimethamine, and proguanil-resistant Plasmodium falciparum K1
# Format: functional
# Conditions: not given
# Outline: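 SI = HepG2 CC50 / K1 IC50. The read-out was MTT for 2 h, formazan dissolved in DMSO, A570 with 630 nm reference. Viability is expressed as % of untreated control, CC50 taken from the dose-response curve. The IC50 is from the SYBR Green K1 assay.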
row,Compound,Ratio CC50/IC50
1,ClC(Cl)(Cl)c1nc(Sc2ccccc2)c2ccccc2n1,18.4
2,Clc1ccccc1Sc1nc(C(Cl)(Cl)Cl)nc2ccccc12,9.3
3,Clc1cccc(Sc2nc(C(Cl)(Cl)Cl)nc3ccccc23)c1,7.3
4,Fc1ccccc1Sc1nc(C(Cl)(Cl)Cl)nc2ccccc12,12.2
5,Fc1cccc(Sc2nc(C(Cl)(Cl)Cl)nc3ccccc23)c1,8.2
6,Fc1ccc(Sc2nc(C(Cl)(Cl)Cl)nc3ccccc23)cc1,>25
7,FC(F)(F)c1ccccc1Sc1nc(C(Cl)(Cl)Cl)nc2ccccc12,11.2
8,FC(F)(F)c1cccc(Sc2nc(C(Cl)(Cl)Cl)nc3ccccc23)c1,8
9,FC(F)(F)c1ccc(Sc2nc(C(Cl)(Cl)Cl)nc3ccccc23)cc1,13
10,Cc1ccccc1Sc1nc(C(Cl)(Cl)Cl)nc2ccccc12,7.4
11,Cc1cccc(Sc2nc(C(Cl)(Cl)Cl)nc3ccccc23)c1,18.4
12,Cc1ccc(Sc2nc(C(Cl)(Cl)Cl)nc3ccccc23)cc1,>19
13,COc1ccccc1Sc1nc(C(Cl)(Cl)Cl)nc2ccccc12,8.2
14,COc1cccc(Sc2nc(C(Cl)(Cl)Cl)nc3ccccc23)c1,6
15,COc1ccc(Sc2nc(C(Cl)(Cl)Cl)nc3ccccc23)cc1,>3.2
16,Clc1ccc(Sc2nc(C(Cl)(Cl)Cl)nc3ccccc23)c(Cl)c1,12.1
17,Clc1ccc(Sc2ncnc3ccccc23)cc1,3.8
18,Clc1nc(C(Cl)(Cl)Cl)nc2ccccc12,>2.3
19,C[C@H]1c2cccc(O)c2C(=O)C2=C(O)[C@]3(O)C(=O)C(C(N)=O)=C(O)[C@@H](N(C)C)[C@@H]3[C@@H](O)[C@@H]21.O [DOXYCYCLINE],4

# Tested on: not listed separately
# Test: Cytotoxicity against human HepG2 cells after 72 hrs by MTT assay
# Format: cell-based
# Conditions: not given
# Outline: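 Cells seeded in RPMI with 10% foetal bovine serum, L-glutamine, penicillin/streptomycin, 37 °C, 6% CO₂; after 24 h, compound dilutions added for 72 h. MTT (5 mg/mL in PBS) added 2 h at 37 °C, formazan dissolved in DMSO, absorbance 570 nm (reference 630 nm). Viability as percent of untreated cells; CC50 from dose–response curve; mean of three independent experiments.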
row,Compound,CC50 at 72 h [µM]
1,ClC(Cl)(Cl)c1nc(Sc2ccccc2)c2ccccc2n1,35
2,Clc1ccccc1Sc1nc(C(Cl)(Cl)Cl)nc2ccccc12,26
3,Clc1cccc(Sc2nc(C(Cl)(Cl)Cl)nc3ccccc23)c1,16
4,Fc1ccccc1Sc1nc(C(Cl)(Cl)Cl)nc2ccccc12,28
5,Fc1cccc(Sc2nc(C(Cl)(Cl)Cl)nc3ccccc23)c1,15.5
6,Fc1ccc(Sc2nc(C(Cl)(Cl)Cl)nc3ccccc23)cc1,> 30
7,FC(F)(F)c1ccccc1Sc1nc(C(Cl)(Cl)Cl)nc2ccccc12,28
8,FC(F)(F)c1cccc(Sc2nc(C(Cl)(Cl)Cl)nc3ccccc23)c1,17.5
9,FC(F)(F)c1ccc(Sc2nc(C(Cl)(Cl)Cl)nc3ccccc23)cc1,13
10,Cc1ccccc1Sc1nc(C(Cl)(Cl)Cl)nc2ccccc12,52
11,Cc1cccc(Sc2nc(C(Cl)(Cl)Cl)nc3ccccc23)c1,35
12,Cc1ccc(Sc2nc(C(Cl)(Cl)Cl)nc3ccccc23)cc1,> 30
13,COc1ccccc1Sc1nc(C(Cl)(Cl)Cl)nc2ccccc12,32
14,COc1cccc(Sc2nc(C(Cl)(Cl)Cl)nc3ccccc23)c1,12
15,COc1ccc(Sc2nc(C(Cl)(Cl)Cl)nc3ccccc23)cc1,> 8
16,Clc1ccc(Sc2nc(C(Cl)(Cl)Cl)nc3ccccc23)c(Cl)c1,18.2
17,Clc1ccc(Sc2ncnc3ccccc23)cc1,16.7
18,FC(F)(F)c1nc(Sc2ccc(Cl)cc2)c2ccccc2n1,> 15
19,Clc1nc(C(Cl)(Cl)Cl)nc2ccccc12,> 125

# Tested on: Plasmodium falciparum
# Test: Antiplasmodial activity against chloroquine, pyrimethamine, and proguanil-resistant Plasmodium falciparum K1 infected in human A+ erythrocytes after 72 hrs by SYBR Green-I fluorescence-based method
# Format: functional, organism-based
# Conditions: K1, 72 h
# Outline: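 Ring-stage cultures (5% sorbitol synchronised), maintained in A+ human erythrocytes with RPMI/HEPES/NaHCO3/10% A+ serum under 5% O2, 5% CO2. Assay at 2% haematocrit, 1% parasitaemia, graded compound concentrations, 72 h at 37 °C in triplicate. IC50 by nonlinear regression, mean of three independent experiments.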
row,Compound,IC50 [µM]
1,ClC(Cl)(Cl)c1nc(Sc2ccccc2)c2ccccc2n1,1.9
2,Clc1ccccc1Sc1nc(C(Cl)(Cl)Cl)nc2ccccc12,2.8
3,Clc1cccc(Sc2nc(C(Cl)(Cl)Cl)nc3ccccc23)c1,2.2
4,Fc1ccccc1Sc1nc(C(Cl)(Cl)Cl)nc2ccccc12,2.3
5,Fc1cccc(Sc2nc(C(Cl)(Cl)Cl)nc3ccccc23)c1,1.9
6,Fc1ccc(Sc2nc(C(Cl)(Cl)Cl)nc3ccccc23)cc1,1.2
7,FC(F)(F)c1ccccc1Sc1nc(C(Cl)(Cl)Cl)nc2ccccc12,2.5
8,FC(F)(F)c1cccc(Sc2nc(C(Cl)(Cl)Cl)nc3ccccc23)c1,2.2
9,FC(F)(F)c1ccc(Sc2nc(C(Cl)(Cl)Cl)nc3ccccc23)cc1,1
10,Cc1ccccc1Sc1nc(C(Cl)(Cl)Cl)nc2ccccc12,7
11,Cc1cccc(Sc2nc(C(Cl)(Cl)Cl)nc3ccccc23)c1,1.9
12,Cc1ccc(Sc2nc(C(Cl)(Cl)Cl)nc3ccccc23)cc1,1.6
13,COc1ccccc1Sc1nc(C(Cl)(Cl)Cl)nc2ccccc12,3.9
14,COc1cccc(Sc2nc(C(Cl)(Cl)Cl)nc3ccccc23)c1,2
15,COc1ccc(Sc2nc(C(Cl)(Cl)Cl)nc3ccccc23)cc1,2.5
16,Clc1ccc(Sc2nc(C(Cl)(Cl)Cl)nc3ccccc23)c(Cl)c1,1.5
17,Clc1ccc(Sc2ncnc3ccccc23)cc1,4.4
18,FC(F)(F)c1nc(Sc2ccc(Cl)cc2)c2ccccc2n1,> 15
19,C[C@H]1c2cccc(O)c2C(=O)C2=C(O)[C@]3(O)C(=O)C(C(N)=O)=C(O)[C@@H](N(C)C)[C@@H]3[C@@H](O)[C@@H]21.O [DOXYCYCLINE],5
